Reference: ChEMBL document CHEMBL1128434, “Gonadotropin-releasing hormone antagonists: novel members of the azaline B family” (1995)
Each block holds one compound with its values, some of them ahead of it. Activity calls are given as the source filed them. The rule behind the calls is not given here.

How the values were obtained:
[1] = target: T1, Gonadotropin-releasing hormone receptor (Rattus norvegicus) (UniProt P30969); assay: Duration of action, measured using castrated male rat assay to inhibit luteinizing hormone release.; fully active at 24 hr but not at 48 hr; format: functional
T1 sequence (whole entry): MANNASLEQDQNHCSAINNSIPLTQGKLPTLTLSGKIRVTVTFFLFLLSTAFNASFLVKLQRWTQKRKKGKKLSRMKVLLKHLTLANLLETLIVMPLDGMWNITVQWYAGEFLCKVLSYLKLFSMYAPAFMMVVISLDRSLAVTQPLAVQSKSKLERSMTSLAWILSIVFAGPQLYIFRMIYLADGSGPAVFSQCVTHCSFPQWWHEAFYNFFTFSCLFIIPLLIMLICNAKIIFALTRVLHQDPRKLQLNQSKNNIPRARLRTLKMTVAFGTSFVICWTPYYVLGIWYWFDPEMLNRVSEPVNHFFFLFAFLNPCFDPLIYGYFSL

[2] = target: T1, Gonadotropin-releasing hormone receptor (Rattus norvegicus); assay: In vitro potency to inhibit GnRH-mediated LH secretion by cultured pituitary cells relative to [Ac-delta-Pro1,DFpa2,DTrp36]GnRH.; format: functional, cell-based; conditions: Pituitary gland cell
Method in brief: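 Dispersed rat pituitary cells in culture; antagonist inhibition of GnRH-stimulated LH secretion. Potency expressed relative to standard antagonist [Ac-Δ3Pro1,D4FPhe2,DTrp3,6]GnRH taken as 1.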

Rattus norvegicus [3] = species on record: Rattus norvegicus; assay: Effect in the anti ovulatory assay (AOA) in rats expressed as no. of rats ovulating/No of rats treated at 1.0 mg; 2/8; format: functional
Rattus norvegicus [4] = species on record: Rattus norvegicus; assay: Effect in the anti ovulatory assay (AOA) in rats expressed as no. of rats ovulating/No of rats treated at 2.5 mg; 3/3; format: functional
Rattus norvegicus [5] = species on record: Rattus norvegicus; assay: Duration of action measured using castrated male rat assay to inhibit luteinizing hormone release.; In active at 24 hr; format: functional, organism-based
Rattus norvegicus [6] = species on record: Rattus norvegicus; assay: Effect in the anti ovulatory assay (AOA) in rats expressed as no. of rats ovulating/No of rats treated at 1.0 mg; 3/7; format: functional
Rattus norvegicus [7] = species on record: Rattus norvegicus; assay: Effect in the anti ovulatory assay (AOA) in rats expressed as no. of rats ovulating/No of rats treated at 0.5 mg; 3/3; format: functional
Rattus norvegicus [8] = species on record: Rattus norvegicus; assay: Effect in the anti ovulatory assay (AOA) in rats expressed as no. of rats ovulating/No of rats treated at 1.0 mg; 4/15; format: functional
Rattus norvegicus [9] = species on record: Rattus norvegicus; assay: Effect in the anti ovulatory assay (AOA) in rats expressed as no. of rats ovulating/No of rats treated at 0.5 mg; 8/8; format: functional
Rattus norvegicus [10] = species on record: Rattus norvegicus; assay: Effect in the anti ovulatory assay (AOA) in rats expressed as no. of rats ovulating/No of rats treated at 2.5 mg; 0/2; format: functional
Rattus norvegicus [11] = species on record: Rattus norvegicus; assay: Effect in the anti ovulatory assay (AOA) in rats expressed as no. of rats ovulating/No of rats treated at 1.0 mg; 4/6; format: functional
Rattus norvegicus [12] = species on record: Rattus norvegicus; assay: Effect in the anti ovulatory assay (AOA) in rats expressed as no. of rats ovulating/No of rats treated at 2.5 mg; 2/8; format: functional
[13] = target: T1, Gonadotropin-releasing hormone receptor (Rattus norvegicus); assay: Effect in the anti ovulatory assay (AOA) in rats expressed as no. of rats ovulating/No of rats treated at 2.5 mg; 0/8; format: functional
Rattus norvegicus [14] = species on record: Rattus norvegicus; assay: Effect in the anti ovulatory assay (AOA) in rats expressed as no. of rats ovulating/No of rats treated at 1.0 mg; 6/6; format: functional
Rattus norvegicus [15] = species on record: Rattus norvegicus; assay: Effect in the anti ovulatory assay (AOA) in rats expressed as no. of rats ovulating/No of rats treated at 1.0 mg; 9/12; format: functional

- Duration of action [1]: 24 h
- Relative potency [2]: 0.36
Structure (SMILES): CC(=O)N[C@H](Cc1ccc2ccccc2c1)C(=O)N[C@H](Cc1ccc(Cl)cc1)C(=O)N[C@H](Cc1cccnc1)C(=O)N[C@@H](CO)C(=O)N[C@@H](Cc1ccc(NC(=O)[C@H](C)Nc2n[nH]c(N)n2)cc1)C(=O)N[C@H](Cc1ccc(NC(=O)[C@@H](C)Nc2n[nH]c(N)n2)cc1)C(=O)N[C@@H](CC(C)C)C(=O)N[C@@H](CCCCNC(C)C)C(=O)N1CCC[C@H]1C(=O)N[C@H](C)N
- No. of rats ovulated (Rattus norvegicus [3]): 2

- Relative potency [2]: 0.36
Structure (SMILES): CC(=O)NCCCC[C@H](NC(=O)[C@H](CO)NC(=O)[C@@H](Cc1cccnc1)NC(=O)[C@@H](Cc1ccc(Cl)cc1)NC(=O)[C@@H](Cc1ccc2ccccc2c1)NC(C)=O)C(=O)N[C@H](CCCCNC(C)=O)C(=O)N[C@@H](CC(C)C)C(=O)N[C@@H](CCCCNC(C)C)C(=O)N1CCC[C@H]1C(=O)N[C@H](C)N
- No. of rats ovulated (Rattus norvegicus [4]): 3
- Duration of action (Rattus norvegicus [5]): inactive

- Relative potency [2]: 2.8
Structure (SMILES): CC(=O)Nc1ccc(C[C@@H](NC(=O)[C@H](Cc2ccc(O)cc2)NC(=O)[C@H](CO)NC(=O)[C@@H](Cc2cccnc2)NC(=O)[C@@H](Cc2ccc(Cl)cc2)NC(=O)[C@@H](Cc2ccc3ccccc3c2)NC(C)=O)C(=O)N[C@@H](CC(C)C)C(=O)N[C@@H](CCCCNC(C)C)C(=O)N2CCC[C@H]2C(=O)N[C@H](C)N)cc1
- No. of rats ovulated (Rattus norvegicus [6]): 3
- No. of rats ovulated (Rattus norvegicus [7]): 3

- Duration of action [1]: 24 h
- Relative potency [2]: 0.47
Structure (SMILES): CC(=O)N[C@@H](Cc1c[nH]cn1)C(=O)Nc1ccc(C[C@H](NC(=O)[C@H](CO)NC(=O)[C@@H](Cc2cccnc2)NC(=O)[C@@H](Cc2ccc(Cl)cc2)NC(=O)[C@@H](Cc2ccc3ccccc3c2)NC(C)=O)C(=O)N[C@H](Cc2ccc(NC(=O)[C@@H](Cc3c[nH]cn3)NC(C)=O)cc2)C(=O)N[C@@H](CC(C)C)C(=O)N[C@@H](CCCCNC(C)C)C(=O)N2CCC[C@H]2C(=O)N[C@H](C)N)cc1
- No. of rats ovulated (Rattus norvegicus [8]): 4
- No. of rats ovulated (Rattus norvegicus [9]): 8
- No. of rats ovulated (Rattus norvegicus [10]): 0

Structure (SMILES): CC(=O)N[C@@H](CC(N)=O)C(=O)Nc1ccc(C[C@H](NC(=O)[C@H](CO)NC(=O)[C@@H](Cc2cccnc2)NC(=O)[C@@H](Cc2ccc(Cl)cc2)NC(=O)[C@@H](Cc2ccc3ccccc3c2)NC(C)=O)C(=O)N[C@H](Cc2ccc(NC(=O)[C@@H](CC(N)=O)NC(C)=O)cc2)C(=O)N[C@@H](CC(C)C)C(=O)N[C@@H](CCCCNC(C)C)C(=O)N2CCC[C@H]2C(=O)N[C@H](C)N)cc1
- No. of rats ovulated (Rattus norvegicus [11]): 4
- No. of rats ovulated (Rattus norvegicus [12]): 2

- No. of rats ovulated [13]: 0
Structure (SMILES): CCCC(=O)Nc1ccc(C[C@H](NC(=O)[C@H](CO)NC(=O)[C@@H](Cc2cccnc2)NC(=O)[C@@H](Cc2ccc(Cl)cc2)NC(=O)[C@@H](Cc2ccc3ccccc3c2)NC(C)=O)C(=O)N[C@H](Cc2ccc(NC(=O)CCC)cc2)C(=O)N[C@@H](CC(C)C)C(=O)N[C@@H](CCCCNC(C)C)C(=O)N2CCC[C@H]2C(=O)N[C@H](C)N)cc1
- No. of rats ovulated (Rattus norvegicus [14]): 6

Structure (SMILES): CC(=O)N[C@H](Cc1ccc2ccccc2n1)C(=O)N[C@H](Cc1ccc(Cl)cc1)C(=O)N[C@H](Cc1cccnc1)C(=O)N[C@@H](CO)C(=O)N[C@@H](Cc1ccc(Nc2n[nH]c(N)n2)cc1)C(=O)N[C@H](Cc1ccc(Nc2n[nH]c(N)n2)cc1)C(=O)N[C@@H](CC(C)C)C(=O)N[C@@H](CCCCNC(C)C)C(=O)N1CCC[C@H]1C(=O)N[C@H](C)N
- No. of rats ovulated (Rattus norvegicus [15]): 9
